T cell modulator = modulators of CD8 T cell-vesicle binding, primary screen, mouse 2C CD8+ T cells, flow cytometry. 2C CD8+ T cell-vesicle binding; active compounds read low. response (vesicle binding), % at 7 µM. hit rate 0.068% among 330,000;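 active = response, share of CD8 T cells binding vesicles, and their 90th percentile fluorescence all below set limits, cut at about 80% in these data, passing the limit was not always enough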;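 note: values below 100% mean blocked vesicle binding to the CD8+ T cells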
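Material: murine 2C transgenic CD8+ T lymphocytes / Also added: QL9-peptide-loaded Drosophila micro-vesicles bearing Ld, ICAM-1 and B7-1 / Schedule: binding step 1.5 h, 37 °C, antibody labelling 20 min, ice / Signal: flow cytometry, PE anti-B7-1 (FL2) versus Alexa647 anti-CD8 (FL8), PFA-fixed / Evaluation: percent CD8+ FL2 mean versus row control / Benchmarks: naked versus QL9-loaded vesicles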
NALP1 yeast inh = NALP1 inflammasome inhibitors in reconstituted yeast, colorimetric, S. cerevisiae, triplicate retest; S. cerevisiae NALP1/ASC/caspase-1 growth, X-gal OD620, 72 h; inhibition, % at 10 µM; hit rate 0.61% among 280,000; in the data active = inhibition mostly above about 24%, no sharp cut-off; inactive = mostly below about 32%
NALP3 yeast inh = NALP3 inflammasome inhibitors in reconstituted yeast, primary screen, luminescence, uHTS | AID 2825, 2010 | inhibition, % at 10 µM | Yeast reconstituted NLRP3/ASC/caspase-1, beta-gal luminescence, 24 h | hit rate 0.39% among 330,000;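 active = inhibition of 50% or more; inactive = inhibition below 50%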;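 note: plate controls were induced DMSO wells for no effect and uninduced yeast grown without galactose for full effect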
A1 inh = caspase 3/7 activation in MEF A1-2A-BIM cells, primary screen, A1 inhibitor project, cell-based, luminescence, HTS; caspase activation, % (concentration not given with the values); hit rate 0.066% among 330,000; AID 2462, 2010; Caspase-Glo 3/7 luminescence, 3 h; percent of clofoctol response, vehicle zero;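 active = over half of replicate activation scores above 10%, or exactly half above 10 with the replicate mean above 10; inconclusive = replicate mean below 10 yet half the replicates above 10; inactive = over half of replicates below 10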
NALP3 yeast conf = NALP3 inhibitors retested in yeast, confirmation, luminescence, single concentration; yeast expressing human NALP3; hit rate 81% among 1,300; shares compounds with NALP3 yeast inh; inhibition, % at 10 µM; AID 435006, 2010; in the data active = inhibition above about 48%
Casp1 ASC ctr = CASP1-PYCARD signaling inhibition in yeast, confirmatory test, counterassay for NLRP3 inhibitor program, one-dose; shares compounds with NALP3 yeast inh; yeast expressing Caspase-1-ASC, luminescence counter screen; inhibition, % at 10 µM; hit rate 66% among 1,000; AID 488784, 2010
NALP3 yeast rt = NALP3 inhibitors in yeast, repeat test, confirmation, luminescence, single concentration, retest | shares compounds with NALP3 yeast inh | yeast expressing human NALP3, luminescence read-out | inhibition, % at 10 µM | hit rate 53% among 1,000 | AID 488794, 2010
Numbers without * were called inactive; i = inactive; ? = inconclusive; · = no result given. The list is not random: actives were taken first. Their share in the collection is about 1%. Cut-off read from the data, not from the text of the source, unless noted: active = inhibition above about 50%; inactive = the rest.

SMILES	T cell modulator	NALP1 yeast inh	NALP3 yeast inh	A1 inh	NALP3 yeast conf	Casp1 ASC ctr	NALP3 yeast rt
Cc1nc2ccccc2c(N)c1C(=O)/C=C/c1ccccc1	442.5	18.4	74.7*	-0.9	74.2*	55.9*	37.8
CCC1CCC2(CC1)NC(=O)N(CC(=O)NCc1ccccc1Cl)C2=O (stereo not given)	609.5	·	12.0	0.1	·	·	·
COc1ccc(NC(=O)COc2ccc3c(C)cc(=O)oc3c2)cc1S(=O)(=O)N1CCCCC1	i	·	10.5	0.1	·	·	·
CCc1ccc(C)c(OC(=O)c2cncc(Br)c2)c1	270.2	11.0	12.5	0.5	·	·	·
COc1ccc(S(=O)(=O)N2CCN(C(=O)C3COc4ccccc4O3)CC2)cc1 (stereo not given)	237.4	·	18.7	0.5	·	·	·
CCOc1ccc(N(CC(=O)N2CCN(C(=O)CN(c3ccc(OCC)cc3)S(C)(=O)=O)CC2)S(C)(=O)=O)cc1	172.6	-1.5	2.9	-0.3	·	·	·
C=CCn1c(=O)c2c(nc3n2CCCN3CCc2ccc(OC)c(OC)c2)n(C)c1=O	266.0	13.3	16.2	-0.5	·	·	·
COc1ccc(-c2csc(NC(=O)CSCc3c(C)noc3C)n2)c(OC)c1	166.3	·	22.8	1.2	·	·	·
COc1ccc(CNC(=S)Nc2ccc(OC)cc2)cc1	229.1	28.9	5.1	0.7	·	·	·
CCSc1nsc(NC(=O)Nc2cccc(F)c2)n1	228.9	11.2	50.2*	-2.9	77.5*	47.0	85.2*
O=C(NCCc1ccc(Cl)cc1)C1CCN(S(=O)(=O)c2ccc(-n3cnnn3)cc2)CC1	295.6	9.3	1.3	0.0	·	·	·
COc1ccccc1NC(=O)Nc1cccc(C)n1	209.2	21.9	66.3*	-0.1	73.7*	55.4*	59.9*
NS(=O)(=O)c1ccc(CCNC(=O)c2ccc3ccccc3n2)cc1	243.1	-2.0	-3.8	0.2	·	·	·
CCSc1nc2sc3c(c2c(=O)n1-c1ccccc1)CCN(C)C3	265.4	13.2	50.5*	0.3	65.8*	48.2	45.5
O=C(CSC(=S)N1CCCCC1)c1ccccc1	188.3	8.7	60.2*	-13.5	73.5*	69.7*	55.8*
COc1ccc(C2c3sc(=O)[nH]c3SC3C4CCC(C4)C23)cc1 (stereo not given)	240.7	37.5	51.4*	0.0	52.5*	·	·
CSc1ccc2c(c1)N(CCC1CCCCN1C)c1ccccc1S2 (stereo not given)	88.3	50.1*	52.1*	-0.3	60.1*	51.9*	32.8
O=C(COc1ncnc2ccccc12)c1ccc2c(c1)OCCO2	121.0	-19.3	53.0*	-1.0	69.4*	43.5	44.6
COC(=O)c1cc(C(=O)c2cccc(Cl)c2Cl)cn1C	196.5	4.1	60.8*	-0.4	73.2*	63.2*	46.1
COC(=O)CSc1nnc(CNS(=O)(=O)c2ccc(Br)cc2)n1C	170.2	8.3	-0.6	0.7	·	·	·
Cc1[nH]c2ccccc2c1C(=O)/C=C/c1ccccc1Cl	264.7	7.2	60.8*	-1.7	21.6	·	·
O=C(NC1CCN(S(=O)(=O)c2cccc(Cl)c2)CC1)C1CCCCC1	i	34.7	53.2*	-1.8	55.8*	25.3	20.3
COc1ccc(CC(=O)N[C@@H](CCSC)C(=O)N2CCC3(CC2)NCCc2[nH]cnc23)cc1	385.8	9.6	7.9	0.7	·	·	·
Cc1nc(C(=O)NNC(=O)c2c(-c3c(Cl)cccc3Cl)noc2C)cs1	754.0	·	7.8	0.0	·	·	·
O=C(c1nnsc1S(=O)(=O)c1ccc(Cl)cc1)N1CCOCC1	·	5.0	56.7*	·	52.0*	54.4*	50.2*
SMILES	T cell modulator	NALP1 yeast inh	NALP3 yeast inh	A1 inh	NALP3 yeast conf	Casp1 ASC ctr	NALP3 yeast rt
CN1/C(=C/c2cccc[n+]2CCO)Sc2ccccc21	417.7	27.8	9.6	0.2	·	·	·
Cc1c(C=O)c2ccccn2c1C(=O)c1ccc(F)cc1	113.1	8.4	59.3*	-0.5	71.8*	60.0*	54.2*
O=C1CCc2cc(S(=O)(=O)N3CCC(C(=O)NC4CCCc5ccccc54)CC3)ccc2N1 (stereo not given)	423.8	-25.6	11.9	0.4	·	·	·
COc1ccc(C(c2c(C)[nH]n(-c3ccccc3)c2=O)c2c(C)[nH]n(-c3ccccc3)c2=O)cc1OC	260.2	23.6	-8.7	1.0	·	·	·
CNC(=S)NNC(=O)c1cc(-c2cccnc2)nc2ccccc12	597.3	-2.9	16.7	-11.4	·	·	·
c1ccc2c(c1)Cn1c-2nc2ccccc21	226.2	·	70.5*	-13.1	73.4*	84.0*	77.2*
Cc1nc(SCC(=O)NC2CCCC2)c2c(C)c(C)sc2n1	215.7	15.4	54.4*	0.5	56.4*	38.5	29.4
CCC(c1nnnn1CCOC)N1CCN(C(=O)c2ccco2)CC1 (stereo not given)	283.3	-8.1	14.5	0.4	·	·	·
CCOc1ccc(S(=O)(=O)N2CCN(C(=O)CCOc3ccccc3C)CC2)cc1	324.2	·	19.1	0.4	·	·	·
O=C(Nc1cccc(Cl)c1)Nc1cccc(Cl)c1	364.7	-4.6	10.6	-0.1	·	·	·
CC1(C)CC(=O)C2=C(C1)Nc1ccccc1NC2c1ccc(F)cc1 (stereo not given)	786.7	14.4	-1.3	-0.4	·	·	·
Cc1cccc(S(=O)Cc2ccc(C(=O)NC3CCN(Cc4ccccc4)CC3)o2)c1 (stereo not given)	95.0	-22.2	-4.8	0.0	·	·	·
COc1ccc(C)cc1NC(=O)C1CCN(S(=O)(=O)c2ccc3c(c2)C(C)(C)C(=O)N3C)CC1	533.0	-2.7	79.5*	-0.7	47.4	15.3	16.6
CC(C)(C)c1ccc(C(=O)N/N=C/c2cccc(Cl)c2)cc1	419.8	27.1	54.2*	-1.2	70.7*	54.5*	40.8
COc1ccc(NC(=O)Cn2nnc(C(=O)Nc3ccc(F)c(Cl)c3)c2N)cc1	57.7	27.2	-0.3	-0.1	·	·	·
CC1CCCCC1NC(=O)COC(=O)c1ccc2c(c1)OCCO2 (stereo not given)	143.4	·	-8.2	-1.1	·	·	·
CC(C)n1c(-c2ccco2)csc1=Nc1cccnc1	294.3	8.7	52.8*	-0.4	11.0	·	·
C[C@]12CCC(=O)C[C@@H]1CC[C@@H]1[C@@H]2CC[C@]2(C)[C@@H](C(=O)COC(=O)CCC(=O)O)CC[C@@H]12	203.9	29.0	54.0*	-0.6	77.3*	50.7*	47.2
Cc1ccc(NC(=O)c2nc(S(=O)(=O)Cc3ccccc3)ncc2Cl)cc1	407.9	-11.6	55.2*	1.4	68.2*	49.8	53.0*
Cc1sc2nc(C3CC3)nc(SCC(=O)NCc3ccco3)c2c1C	361.7	18.0	51.2*	0.1	26.2	·	·
COc1ccc2oc(=Nc3cccc(F)c3)c(C(N)=O)cc2c1	357.1	1.8	50.2*	-0.6	61.9*	63.4*	39.1
CN(C)CCCNc1oc(-c2ccccc2Cl)nc1S(=O)(=O)c1ccc(F)cc1	i	13.9	35.9	0.5	·	·	·

Bioassay records from PubChem BioAssay.
